EP2 antag: human EP2 receptor antagonists, primary screen, TR-FRET cAMP, C6 glioma cells. inhibition, % at 25 µM. Prostaglandin E2 receptor EP2 subtype (Homo sapiens), P43116. actives 0.52% (n = 260,000). C6 glioma cells expressing human EP2; cells stimulated with saturating PGE2;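 active means percent inhibition above 40 after rounding to a whole number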;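 further: rat C6 glioma host cells with rolipram phosphodiesterase inhibitor present; the protocol text gives 20 µM as final concentration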
Target sequence (P43116 whole entry, looked up): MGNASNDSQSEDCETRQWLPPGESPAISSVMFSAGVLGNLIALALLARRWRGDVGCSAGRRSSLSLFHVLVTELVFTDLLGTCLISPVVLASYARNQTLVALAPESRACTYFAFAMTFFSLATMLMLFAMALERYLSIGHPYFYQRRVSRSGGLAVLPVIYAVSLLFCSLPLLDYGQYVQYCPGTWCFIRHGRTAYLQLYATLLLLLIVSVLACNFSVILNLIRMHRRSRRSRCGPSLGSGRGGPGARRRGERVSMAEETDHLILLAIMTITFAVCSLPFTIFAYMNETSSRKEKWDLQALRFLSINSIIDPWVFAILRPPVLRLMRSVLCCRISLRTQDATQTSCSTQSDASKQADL
NR2E3 ag-1: NR2E3 agonists in two-hybrid cells, primary screen, cell-based, luminescence, CHO-S, Gal4-NCOR/VP16-NR2E3. Photoreceptor-specific nuclear receptor (Homo sapiens), Q9Y5X4. luciferase. inhibition of corepressor binding, % at 3.98 µM. actives 0.35% (n = 360,000);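 active means inhibition above the mean of all tested compounds plus 3 SD, cut at about 70% in these data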;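 further: higher means lower luciferase signal from less NR2E3 corepressor binding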
EP2 mod: EP2 receptor modulators, cAMP readout, primary screen, cell-based, HTRF cAMP, PGE2 stimulation. Prostaglandin E2 receptor EP2 subtype (Homo sapiens), P43116. EP2-expressing cells, cAMP HTRF FRET, PGE2 co-stimulation. induction, % at 25 µM. actives 0.83% (n = 260,000);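 active means compounds whose cAMP rise, as percent of the full-agonist control response, exceeds 60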;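 further: rat C6 glioma line stably carrying human EP2 under a CMV promoter; the protocol text gives 20 µM as final concentration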
JMJD2C inh: inhibitors of GASC-1 histone demethylase, primary screen, biochemical, fluorescence, DELFIA europium; Lysine-specific demethylase 4C (Homo sapiens), Q9H3R0; GST-JMJD2C(1-420) H3K9me3 demethylation; inhibition, % at 2.35 µM; actives 0.069% (n = 330,000); AID 2099, 2009;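 active means more than half of a compound's replicate wells show inhibition beyond 50%, single wells judged on their own value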;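 further: signal counts dimethyl H3K9 product captured on neutravidin plate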
Furin inh: human furin inhibitors, primary screen, biochemical, fluorescence intensity. P09958. actives 0.061% (n = 220,000). purified furin, fluorogenic substrate cleavage. AID 463115, 2010. inhibition, % at 20 µM or 30 µM; in the data active means inhibition above about 25%
NR2E3 ag-2: inhibitors of NR2E3-RetCOR corepressor binding, primary screen, NR2E3 agonist project, biochemical, TR-FRET, GST-NR2E3, biotin-RetCOR | Photoreceptor-specific nuclear receptor (Homo sapiens), Q9Y5X4 | 1536-well | inhibition of corepressor binding, % at 4.78 µM | actives 0.12% (n = 320,000) | AID 2300, 2010;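 active means percent inhibition above the cutoff of mean plus 3 SD of all tested compounds, set per screening campaign, cut at about 20% in these data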
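System: GST-NR2E3 and biotin-RetCOR proteins; probe or stimulus: 7 nM biotin-RetCOR; doses: compound at 4.8 µM, single dose; schedule: Compound–protein incubation for 5 h at 4 °C; detection: time-resolved FRET; read-out: percent inhibition; controls: biotin wells as high control, 0.6% DMSO wells as low control; format: 1536-well plates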
EP2 confirm: cAMP induction in EP2, EP4, beta2-AR and parental cells, confirmation, counter-screen for EP2 modulator project, cell-based, five parallel assays, C6 glioma, HEK293; shares compounds with EP2 mod; cAMP HTRF induction; plus low (about EC15) PGE2 agonist; calls only at 20 µM (by protocol); actives 47% (n = 1,300);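 active means cAMP induction above 50% in the main assay while under 30% in all four parallel counter assays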;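 further: rat C6 glioma cells stably expressing human EP2 receptor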
Hits are given with their value; n = inactive; x = no result given; + = active, no number; ! = not active in a repeat. Compounds with a hit are over-represented: about 1.3% of the library has one in this group of screens.

SMILES	EP2 antag	NR2E3 ag-1	EP2 mod	JMJD2C inh	Furin inh	NR2E3 ag-2	EP2 confirm
CC[C@H](Cn1nc(-c2ccoc2C)oc1=O)NC(=O)C1CC1	n	x	n	x	x	x	x
CCCC(c1nnnn1Cc1ccco1)N(Cc1ccco1)Cc1cc2cc(C)cc(C)c2[nH]c1=O (stereo unspecified)	n	x	n	x	x	x	x
Cc1cccc(C)c1OCc1cc(C(=O)NC2CCC2)no1	x	n	x	n	x	n	x
CC1CCN(c2ccccc2NC(=O)c2ccc(F)cc2)CC1	n	n	75	n	n	n	n
CC1=CC(C)(C)N(S(=O)(=O)c2ccc(F)cc2)c2ccc(C)cc21	n	n	72	n	n	n	+
O=C(O)c1csc(N/N=C/c2ccc(Br)cc2)n1	n	n	73	n	n	x	n
CCOc1ccc(OCC)c(NC(=O)CN2CCN(c3ccccc3OC)CC2)c1	n	x	n	x	x	x	x
CN(C)c1ncc(S(=O)(=O)c2ccccc2)c(N)n1	n	n	n	n	n	n	x
CCn1c(/N=C/c2ccccc2O)nc2ccccc21	x	n	x	n	x	n	x
CCn1c2c(c3cc(OCC(C)C)ccc31)CCCC2=O	n	n	74	n	n	n	+
Cc1onc(-c2ccccc2Cl)c1-c1nc(-c2ccncc2)no1	n	n	65	n	n	n	n
COc1ccc(OC)c(C(=O)CSc2nnc(Cc3cccs3)n2CCc2ccccc2)c1	n	n	66	n	n	n	+
O=C(C1CC1)N1CCc2cc(S(=O)(=O)NCCCN3CCCCC3)ccc21	x	n	x	n	x	n	x
CC(C)(C)C(=O)NC(Cc1c[nH]c2ccccc12)C(=O)O (stereo unspecified)	n	x	n	x	x	x	x
CCOC(=O)c1ccccc1NC1c2ccccc2C(=O)N1c1cc(C)ccn1 (stereo unspecified)	n	n	69	n	n	n	+
CCCSc1nc(N2CCOCC2)c2c(c1C#N)CCCC2	n	n	66	n	n	n	+
O=C(CN1CCC(n2nnc3ccccc32)CC1)Nc1cccc(F)c1	n	x	n	x	x	x	x
COc1ccc(N=N/C(=C\O)C(=O)c2cccs2)cc1	n	n	67	n	n	n	n
CC(=O)N1c2ccccc2C(C)CC12CCCCC2 (stereo unspecified)	n	n	93	n	n	n	+
Cc1ccc2nc(-c3ccncc3)cc(-c3ccccc3)c2c1	n	n	92	n	n	n	+
COc1ccc(-c2ccnc(SCC(=O)N3CCC(C)CC3)n2)cc1	n	x	n	x	x	x	x
CCCC(=O)N1CCCC(c2nc(-c3cccs3)no2)C1 (stereo unspecified)	n	n	76	n	n	n	n
CCCSc1ncnc2c1oc1ccccc12	n	n	66	n	n	n	n
CC(=O)N1Cc2ccccc2C(C)CC12CCCC2 (stereo unspecified)	n	n	n	n	n	n	x
O=C(Nc1ccc2c(c1)CCC2)C1CCN(c2ccc(S(=O)(=O)N3CCCC3)cc2)CC1	n	x	n	x	x	x	x
CC(=O)N1N=C2/C(=C/c3ccccc3)CCCC2C1c1ccccc1 (stereo unspecified)	n	n	70	n	n	n	n
O=c1nc(-c2ccccc2)cc(-c2ccccc2)[nH]1	n	n	65	n	n	n	n
CCn1c(CN2CCC(O)CC2)nc2ccccc2c1=O	n	x	n	x	x	x	x
